In PMC9076653 (RSC Advances, 2019):
Where “and” joins values, the source holds several entries; their conditions need not be identical. Equal values may be shown once.

Legend:
SW480 = experiment: MTT cell growth inhibition assay, SW480; assay type: cell-based; conditions: Homo sapiens, SW480, 72 h, read-out: IC50 SW480
Procedure, shortened: (§1)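 MTT assay. Seeding per well was 3 × 10^3 for cancer cells, 4 × 10^3 for HUVEC and 8 × 10^3 for HL7702. Test compound was added after adherence and incubated 72 h. MTT (5 mg mL−1 stock) was added for a further 4 h at 37 °C, formazan was dissolved in DMSO, and absorbance was read at 570 nm. Inhibition was calculated relative to controls, and IC50 is the concentration giving 50% growth inhibition.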

HeLa = experiment: MTT cell growth inhibition assay, HeLa; assay type: cell-based; conditions: Homo sapiens, 72 h, read-out: IC50 HeLa
Procedure, shortened: as §1

HepG2 = experiment: MTT cell growth inhibition assay, HepG2; assay type: cell-based; conditions: Homo sapiens, HepG2, 72 h, read-out: IC50 HepG2
Procedure, shortened: as §1

MDA-MB-231 = experiment: MTT cell growth inhibition assay, MDA-MB-231; assay type: cell-based; conditions: Homo sapiens, MDA-MB-231, 72 h, read-out: IC50 MDA-MB-231
Procedure, shortened: as §1

[1] = test system: Hsp90 client proteins (Her2, AKT, CDK4) and Hsp70 in MDA-MB 231 cells; experiment: Western blot assay of Hsp90 inhibition in cellular system; assay type: cell-based, human; conditions: 0.5 μM
Procedure, shortened: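 MDA-MB 231 cells were treated with or without test compound over different time courses. Cells were lysed in ice-cold Tris-HCl (pH 7.4) buffer with Triton, EDTA/EGTA, phosphatase and protease inhibitors, then boiled 10 min in SDS loading buffer. Proteins were separated by 8–12% SDS-PAGE and transferred to PVDF. Membranes were blocked in 5% BSA in PBS-Tween for 1 h, incubated with primary antibodies overnight at 4 °C, and detected with peroxidase-conjugated anti-rabbit or anti-mouse secondary antibodies and ECL.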

A431 = experiment: MTT cell growth inhibition assay, A431; assay type: cell-based; conditions: Homo sapiens, A-431, 72 h, read-out: IC50 A431
Procedure, shortened: as §1

HL7702 = experiment: MTT cell growth inhibition assay, HL7702; assay type: cell-based; conditions: Homo sapiens, L02, 72 h, read-out: IC50 HL7702
Procedure, shortened: as §1

MDA-MB-231 xenograft = experiment: In vivo antitumor assay, MDA-MB-231 xenograft model; parameters: species or system nude mice; conditions: 10 mg kg^−1 via caudal vein every three days, 15 days
Procedure, shortened: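 Female athymic nude mice (6–7 weeks) first received 5 × 10^6 logarithmic-phase MDA-MB-231 cells s.c. in physiological saline. After two weeks, tumour fragments were implanted into the right flank. At a mean tumour volume of 100 mm3, mice were randomised (6 per group) and dosed 10 mg kg−1 via the tail vein every three days for 15 days. Vehicle was 5% glucose with 1% DMSO and 2% lecithin; a reference Hsp90 inhibitor served as positive control. Calipers were used every three days, with V = length × width²/2. TGI came from final tumour weights, and T/C from mean RTV (Vt/V0). Student's two-tailed t test was used, P < 0.05.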

A549 = experiment: MTT cell growth inhibition assay, A549; assay type: cell-based; conditions: Homo sapiens, A549, 72 h, read-out: IC50 A549
Procedure, shortened: as §1

HUVEC = experiment: MTT cell growth inhibition assay, HUVEC; assay type: cell-based; conditions: Homo sapiens, 72 h, read-out: IC50 HUVEC
Procedure, shortened: as §1

BGC-823 = experiment: MTT cell growth inhibition assay, BGC-823; assay type: cell-based; conditions: Homo sapiens, BGC-823, 72 h, read-out: IC50 BGC-823
Procedure, shortened: as §1

[2] = In vivo hepatotoxicity assay; parameters: species or system Kunming mice; conditions: mice
Procedure, shortened: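 Female Kunming mice (4–6 weeks) were randomised into three groups of three: vehicle control, or test compound or parent ansamycin at 10 mg kg−1. They were injected once daily for three consecutive days. Serum AST and ALT were then measured with spectrophotometric kits and reported in U L−1.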

[3] = 10 mg kg^−1, injected once a day for three days, blood serum

Row | Compound | IC50 (SW480) | IC50 (HeLa) | IC50 (HepG2) | IC50 (MDA-MB-231) | levels of Hsp70 [1] | IC50 (A431) | IC50 (HL7702) | T/C (MDA-MB-231 xenograft; relative tumor volume) | TGI (MDA-MB-231 xenograft; tumor weight) | IC50 (A549) | IC50 (HUVEC) | IC50 (BGC-823) | ALT [2, 3] | AST [2, 3] | AST and ALT levels versus vehicle control group ([2]; 10 mg kg^−1, three days)
1 | C=CCNC1=C2C[C@@H](C)C[C@H](OC)[C@H](O)[C@@H](C)/C=C(\C)[C@H](OC(N)=O)[C@@H](OC)/C=C\C=C(/C)C(=O)NC(=CC1=O)C2=O [Compound 17-AAG, 17-allylamino-17-demethoxygeldanamycin] | 614 ± 85 nM | 112 ± 18 nM | 82 ± 16 nM | 324 ± 76 nM | markedly increased | 72 ± 4 nM | 105 ± 7 nM | 41.9% and 41.9 ± 11.3% | 55.1% and 55.1 ± 5.5% | 87 ± 6 nM | 271 ± 38 nM | 725 ± 99 nM | – | – | –
2 | COC1=C2C[C@@H](C)C[C@H](OC)[C@H](O)[C@@H](C)/C=C(\C)[C@H](OC(N)=O)[C@@H](OC)/C=C\C=C(/C)C(=O)NC(=CC1=O)C2=O [GA, Geldanamycin] | 298 ± 34 nM | 731 ± 53 nM | 45 ± 7 nM | 59 ± 13 nM | markedly increased | 45 ± 6 nM | 133 ± 20 nM | – | – | 91 ± 7 nM | 18 ± 3 nM | 40 ± 8 nM | 273.0 ± 25.3 U L^−1 | 317.2 ± 39.1 U L^−1 | significantly higher
